Data published in ChEMBL document CHEMBL1123579, “Synthesis and evaluation of mono-, di-, and trifluoroethenyl-GABA derivatives as GABA-T inhibitors” (J Med Chem, 1987).

Legend:
[1] = Dissociation constant pKa was reported.; type: physicochemical
Mus musculus [2] = assay: Brain GABA level was measured in mice 6 hour after intraperitoneal administration at a dose of 1.9 mM/ kg.; type: functional
Summary of the method: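 Male Swiss Albino mice (20–25 g), housed five per cage with free food and water on a 12-h light cycle, received drug ip as aqueous solution and were decapitated 6 h later. Half-brain homogenized in 10 mL 0.2 N HClO4, and supernatant GABA measured on an automatic amino acid analyzer. Mean ± SEM of five animals; control n = 15 pooled across days; Student's t test.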

Mus musculus [3] = assay: In vivo brain GABA-T activity was measured in mice 6 hour after intraperitoneal administration at a dose of 1.9 mM / kg.; type: functional
Summary of the method: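 Male Swiss Albino mice (20–25 g) received drug ip as aqueous solution and were decapitated 6 h later. Half-brain was frozen, then homogenized in 9 volumes of 10 mM KH2PO4 pH 6.8 with 0.1 mM pyridoxal phosphate, 1 mM EDTA, 0.1 mM glutathione, 0.13% Triton X-100 and 20% glycerol for GABA-T activity. Mean ± SEM, n = 5; control n = 15; Student's t test.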

Mus musculus [4] = assay: In vivo brain GABA-T activity was measured in mice 6 hour after intraperitoneal administration at a dose of 3.8 mM / kg.; type: functional
Summary of the method: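 Male Swiss Albino mice (20–25 g) got an ip aqueous dose and were decapitated 6 h later. Brains were split sagittally and frozen. Half-brain was homogenized in 9 volumes of 10 mM KH2PO4 pH 6.8 with 0.1 mM pyridoxal phosphate, 1 mM EDTA, 0.1 mM glutathione, 0.13% Triton X-100 and 20% glycerol for GABA-T activity. Values are mean ± SEM, n = 5 (controls 15); Student's t test.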

Mus musculus [5] = assay: Brain GABA level was measured in mice 6 hour after intraperitoneal administration at a dose of 3.8 mM/ kg.; type: functional
Summary of the method: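 Male Swiss Albino mice (20–25 g), housed five per cage under a 12-h light-dark cycle, were given drug ip as an aqueous solution. They were decapitated 6 h later and brains split sagittally and frozen. Half-brain was homogenized in 10 mL 0.2 N HClO4, and supernatant GABA was measured by automatic amino acid analyzer. Values are mean ± SEM of five animals (controls: 15, different days); Student's t test.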

Compound | pKa [1] | Activity (Mus musculus [2]) [µM/g] | Activity (Mus musculus [3]) [mM/h] | Activity (Mus musculus [4]) [mM/h] | Activity (Mus musculus [5]) [µM/g]
NC(CCC(=O)O)C(F)=C(F)F (stereo unspecified) | 7.87 |  |  | 69.4 | 2.7
NC(/C=C\F)CCC(=O)O (stereo unspecified) | 9.35 | 9.8 | 38.3 |  | 
NC(C=C(F)F)CCC(=O)O (stereo unspecified) | 9.32 | 2.8 | 42.4 |  | 

The next lines start with results.

pKa [1] | Compound | Activity (Mus musculus [2]) [µM/g] | Activity (Mus musculus [3]) [mM/h] | Activity (Mus musculus [4]) [mM/h] | Activity (Mus musculus [5]) [µM/g]
8.2 | C#CC(N)CCC(=O)O (stereo unspecified) |  |  |  | 
8.32 | C=C(F)C(N)CCC(=O)O (stereo unspecified) | 3.6 | 59.7 |  | 
9.5 | C=CC(N)CCC(=O)O (stereo unspecified) [VIGABATRIN] | 9.1 | 29.3 |  | 
